Screens: PubChem, The Scripps Research Institute Molecular Screening Center
OX1R antag-1: OX1R (HCRTR1) antagonists, primary screen, fluorescence, CHO/OX1R cells, Fluo-8 calcium, orexin A; AID 434989, 2010; Orexin/Hypocretin receptor type 1 (Homo sapiens), O43613; inhibition, % at 5 µM; actives 0.43% (n = 330,000); Fluo-8 calcium fluorescence;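 active means inhibition above its plate's threshold, mean inhibition of all tested compounds on the plate plus 3 SD, cut at about 37% in these data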;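 further: 0% = orexin A challenge wells and 100% = SB-334867-A antagonist wells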
CHO parental Ca: ATP-evoked calcium signal inhibitors, parental CHO, primary screen, counter-screen for OX1R antagonist project, cell-based, fluorescence, Fluo-8 calcium dye. parental CHO-K1, ATP-induced calcium, Fluo-8 fluorescence. actives 0.63% (n = 330,000). inhibition, % at 5.6 µM. AID 463079, 2010;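 active means inhibition above that plate's mean sample inhibition plus 3 SD, cut at about 26% in these data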;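 further: 0% = ATP-challenged DMSO wells and 100% = DMSO wells without ATP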
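Material – parental CHO cells · Reagent – ATP stimulus · Compound – single nominal dose of 5.6 µM per compound · Detection – Fluo-8 fluorescence · Read-out basis – percent inhibition of calcium signal · Controls – ATP-challenged DMSO wells low, unchallenged DMSO wells high · Repeats – no replicates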
TRPML3 agonist: human TRPML3 channel agonists, primary screen, cell-based, HEK293 TRPML3-YFP, Fluo-8 calcium fluorescence, 3 µM; Mucolipin-3 (Homo sapiens), Q8TDD5; 100% = the carbachol control signal; activation, % at 3 µM; actives 0.29% (n = 220,000); AID 1448, 2008;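 active means activation above its plate's cutoff, the mean activation of the plate's test wells plus 3 SD, cut at about 12% in these data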;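 further: 0% = DMSO only wells and 100% = carbachol wells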
Target sequence (Q8TDD5 whole entry, looked up): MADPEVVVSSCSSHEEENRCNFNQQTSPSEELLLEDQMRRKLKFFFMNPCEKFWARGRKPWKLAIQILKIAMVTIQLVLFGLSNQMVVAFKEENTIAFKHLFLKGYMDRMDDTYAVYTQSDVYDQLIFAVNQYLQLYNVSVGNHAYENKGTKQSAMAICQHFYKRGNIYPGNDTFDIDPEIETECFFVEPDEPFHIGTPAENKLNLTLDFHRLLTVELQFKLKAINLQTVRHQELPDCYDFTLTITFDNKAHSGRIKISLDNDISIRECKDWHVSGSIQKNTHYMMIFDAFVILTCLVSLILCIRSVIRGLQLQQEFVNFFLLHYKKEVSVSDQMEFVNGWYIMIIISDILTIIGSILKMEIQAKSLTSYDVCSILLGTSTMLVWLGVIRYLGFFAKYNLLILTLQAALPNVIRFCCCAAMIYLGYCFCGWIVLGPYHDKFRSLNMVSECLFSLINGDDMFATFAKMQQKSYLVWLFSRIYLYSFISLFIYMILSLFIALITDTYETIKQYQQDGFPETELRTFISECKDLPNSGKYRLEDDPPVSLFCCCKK
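Test system: TRPML3-YFP stable HEK293 cells. Doses: single point at 3 µM. Incubation: dye loading 1 h 37 °C then 30 min ambient, 125 s read. Signal: Fluo-8 calcium dye fluorescence, ex 470-495, em 515-575 nm. Measure: percent activation from peak-to-basal fluorescence ratio, scaled between DMSO and carbachol.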
OX1R antag-2: antagonists of human orexin 1 receptor (OX1R). Orexin/Hypocretin receptor type 1 (Homo sapiens), O43613. OX1R-expressing cells, FRET antagonist read-out. inhibition, % at 6.6 µM. actives 1.8% (n = 330,000). AID 485270, 2010; in the data active means inhibition mostly above about 38%, no sharp cut-off; inactive means mostly below about 40%;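 further: 0% = agonist challenge alone and 100% = reference antagonist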
zfTRPN1 agonist: zebrafish TRPN1 channel agonists, primary screen, cell-based, HEK293, calcium fluorescence | transient receptor potential cation channel N1 (TRPN1/NompC), Danio rerio | HEK293 zebrafish TRPN1-YFP, Fluo-8 calcium fluorescence; 100% = response to 87 µM carbachol | activation, % at 3 µM | actives 0.18% (n = 220,000);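 active means activation above its plate's cutoff, the mean activation of test wells on that plate plus 3 SD, cut at about 19% in these data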;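 further: 0% = DMSO alone and 100% = 87 µM carbachol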
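Material – zebrafish TRPN1-YFP in HEK293 cells · Doses – 3 µM single point · Schedule – dye 1 h 37 °C plus 30 min RT · Signal – Fluo-8 calcium fluorescence, excitation 470-495 nm, emission 515-575 nm · Read-out – % activation versus carbachol response · Control set – carbachol high, DMSO low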
Starred values were filed as active, the others as inactive; nt = not tested or not shown. Hits are enriched below; roughly 2.5% of the tested compounds scored in any of these assays.

SMILES	OX1R antag-1	CHO parental Ca	TRPML3 agonist	OX1R antag-2	zfTRPN1 agonist
CSc1nc2nccc(-c3ccc(-c4ccccc4)cc3)n2n1	1	-25	0	44*	0
CCOC(=O)c1sc(N/N=C/c2ccccc2)nc1C	-5	-19	1	20	0
CN1CCN(NC(=O)c2ccc(F)cc2)CC1	-18	8	0	2	0
Cc1ccc(S(=O)(=O)N2C(=O)/C(=C3\SC(=S)NC3=O)c3ccccc32)cc1	9	-6	0	16	3
COc1ccc(C(=O)Nc2ccc(C3CC3(Cl)Cl)cc2)cc1 (centres undefined)	10	37*	1	39	3
CCOc1ccc(N=Cc2ccc3ccccc3c2)cc1	2	-4	nt	2	nt
CN(C)S(=O)(=O)n1cc(/C=C(\NC(=O)c2ccccc2F)C(=O)NCCCN2CCOCC2)c2ccccc21	-40	-22	nt	6	nt
COc1ccc(C(c2c(O)ccc3ccccc23)N2CCOCC2)c(OC)c1 (centres undefined)	71*	68*	0	22	1
CCN(CC)c1ccc(/C=C/c2ccc3ccc(OC)cc3[n+]2CC)cc1	28	59*	nt	33	nt
CCOC(=O)[C@@H]1[C@H]2COc3cc(OC)ccc3[C@H]2N2C(=O)N(c3ccc(C(F)(F)F)cc3)C(=O)[C@]12C	31	50*	nt	20	nt
CC(=O)Nc1ccc(S(=O)(=O)NCC(=O)OCC(=O)c2cc(C)n(-c3ccc4c(c3)OCO4)c2C)cc1	-22	-12	0	5	0
O=C1C=C(N2CCOCC2)c2ccccc2C1=O	-13	-3	nt	64*	nt
Cc1ccc2nccc(C(=O)N3CCCC(Nc4ccc(C)c(C)c4)C3)c2c1 (centres undefined)	27	-31	nt	38*	nt
Cc1cc(NC(=O)Cc2ccccc2)c2ccccc2n1	35	33*	4	48	9
Cc1ccc2nc3c(cc(C(=O)NC4CCCC4)c(=N)n3C3CCCCC3)c(=O)n2c1	0	-9	nt	21	nt
Cc1ccc2nsnc2c1S(=O)(=O)N1CCN(C(=O)C2CCCO2)CC1 (centres undefined)	-12	-19	1	69*	1
CC(C)(C)c1ccc(OCCC(=O)OCC(=O)Nc2cccnc2Cl)cc1	-9	-3	nt	7	nt
COc1cccc(NC(C)C(=O)Nc2cc([N+](=O)[O-])ccc2Cl)c1 (centres undefined)	-22	3	1	13	0
O=C(C[n+]1ccccc1)N/N=C/c1ccc(C(=O)O)cc1	4	-6	nt	0	nt
O=c1[nH]c(/C=C\c2cccs2)nc(O)c1[N+](=O)[O-]	-1	-7	1	65*	1
O=C(NNc1c2ccccc2nc2ccccc12)c1cccc(O)c1	-4	-13	0	26	0
CCN(CC)C(=O)CN(c1cc(Cl)ccc1OC)S(=O)(=O)c1ccc(C)c([N+](=O)[O-])c1	39	3	1	74*	-2
O=C(Cn1cnc2cc([N+](=O)[O-])ccc2c1=O)Nc1ccccc1-c1ccccc1	-23	-23	1	48*	1
O=C(COC(=O)c1cc([N+](=O)[O-])ccc1Cl)NCCc1ccccc1	-18	-6	nt	17	nt
Cc1ccc(C(CC(=O)N2CCCCC2)c2ccccc2)c(O)c1C (centres undefined)	-2	-11	nt	-12	nt
SMILES	OX1R antag-1	CHO parental Ca	TRPML3 agonist	OX1R antag-2	zfTRPN1 agonist
CC1(C)CC(=O)c2c(oc3ccc(NS(=O)(=O)c4cccc5cccnc45)cc23)C1	-6	-20	2	10	5
CCCCCC(=O)NNC(=S)NC(=O)c1ccc([N+](=O)[O-])cc1	-20	-7	0	70*	-1
Cn1c(CO)cnc1SCc1ccc([N+](=O)[O-])cc1	-9	-4	0	73*	0
CN(c1ccccc1)S(=O)(=O)c1ccc(C(=O)NNC(=O)c2ccccc2F)cc1	-13	-10	nt	7	nt
O=c1c2ccc([N+](=O)[O-])cc2ncn1CCOc1ccccc1	-22	-13	0	68*	2
COc1ccc(S(=O)(=O)Cc2ccc(C(=O)N3CCN(c4ccc(Cl)cc4)CC3)o2)cc1	10	41*	1	13	3
